The text below walks through data of ChEMBL document CHEMBL5252543, “Ester-prodrugs of ethambutol control its antibacterial activity and provide rapid screening for mycobacterial hydrolase activity” (2017).

SMILES strings stand for the structures.

Format in all cases: functional
Common to all, as to conditions: 72 h, time 3 day

For assay [1], the system named is Mycolicibacterium smegmatis. The assay can be described thus: Antimicrobial activity against Mycobacterium smegmatis assessed as bacterial growth inhibition preincubated with PLE for 1 hr measured after 3 days by multimode plate reader analysis. The essentials: (§1)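 MIC99 in M. smegmatis with esterase pretreatment. The highest-concentration sample (50 μg/mL) was preincubated 1 h at RT with pig liver esterase (0.1 mg/mL), alone or with PMSF (1 mM), before serial dilution and 1:1 mixing with M. smegmatis in Middlebrook (final 25 to 0.012 μg/mL). Growth read as A600 after 72 h at 37 °C, 225 rpm.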

The subject of assay [2] is Mycolicibacterium smegmatis. The assay can be described thus: Antimicrobial activity against Mycobacterium smegmatis assessed as bacterial growth inhibition measured after 3 days by multimode plate reader analysis. The essentials:
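MIC99 in M. smegmatis broth. Compounds serially diluted in Middlebrook media, then diluted 1:1 with M. smegmatis in Middlebrook (final 25 μg/mL to 0.012 μg/mL). Plates grown 72 h at 37 °C, 225 rpm; growth read as A600.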

Assay [3] deals with Mycolicibacterium smegmatis. The assay can be described thus: Antimicrobial activity against Mycobacterium smegmatis assessed as bacterial growth inhibition preincubated with PLE and PMSF for 1 hr measured after 3 days by multimode plate reader analysis. The method in brief: as §1

For the compound `CC[C@@H](COC(=O)C(C)C)NCCN[C@@H](CC)COC(=O)C(C)C.Cl.Cl`, the results for the MIC99 in assay [1], in assay [2] and in assay [3] were 0.39 µg/mL, 6.3 µg/mL and 6.3 µg/mL, respectively.
Consider `CC[C@@H](COC(=O)C(C)(C)C)NCCN[C@@H](CC)COC(=O)C(C)(C)C.Cl.Cl`, for which the results for the MIC99 in assay [1], in assay [2] and in assay [3] were 0.78 µg/mL, 6.3 µg/mL and 6.3 µg/mL, respectively.
Take `CC[C@@H](COC(=O)C1CCC1)NCCN[C@@H](CC)COC(=O)C1CCC1.Cl.Cl`: the MIC99 in assay [1] worked out at 0.39 µg/mL; in assay [2] it was 3.1 µg/mL; in assay [3] it was 6.2 µg/mL.
On the same counts, the results for `CC[C@@H](COC(=O)C1(C)CC1)NCCN[C@@H](CC)COC(=O)C1(C)CC1.Cl.Cl` are 0.78 µg/mL, 13 µg/mL and 25 µg/mL.
On the same counts, the results for `CC[C@@H](COC(=O)CC(C)C)NCCN[C@@H](CC)COC(=O)CC(C)C.Cl.Cl` are 0.2 µg/mL, 6.3 µg/mL and 0.39 µg/mL.
On the same counts, the results for `CC[C@@H](CO)NCCN[C@@H](CC)CO.Cl.Cl` [ETHAMBUTOL HYDROCHLORIDE] are 0.098 µg/mL, 0.098 µg/mL and 0.098 µg/mL.
`CCC(=O)OC[C@H](CC)NCCN[C@@H](CC)COC(=O)CC.Cl.Cl`: the MIC99 in assay [1], in assay [2] and in assay [3] was 0.78 µg/mL in each case.
With `CC[C@@H](COC(=O)C1CCCC1)NCCN[C@@H](CC)COC(=O)C1CCCC1.Cl.Cl`, the MIC99 in assay [1] was found to be 0.098 µg/mL; in assay [2], 6.3 µg/mL; in assay [3] it was 1.6 µg/mL.
Taken in the same sequence, the figures for `CCC(CC)C(=O)OC[C@H](CC)NCCN[C@@H](CC)COC(=O)C(CC)CC.Cl.Cl` were 0.2 µg/mL, 1.6 µg/mL and 0.78 µg/mL.
